Experiment [1] in a line: Cytotoxicity against human BEAS2B cells after 48 hrs by MTS assay. It is filed as cell-based. To be noted: BEAS-2B. A general note: Tetrazolium dyes change colour on reduction, which living cells bring about.
Experiment [2] deals with SW480. The experiment in a line: Cytotoxicity against human SW480 cells after 48 hrs by MTS assay. To be noted: SW480, 48 h. The experiment is classed as functional, cell-based. Put shortly:
(§1)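 Cells were kept in RPMI-1640 or DMEM with 10% FBS at 37 °C under 5% CO2 and seeded at 1 × 10^5 cells/mL, with adherent cells allowed 12 h to attach. Compounds were tested at 0.064, 0.32, 1.6, 8 and 40 μM, in triplicate, for 48 h at 37 °C. Cisplatin and paclitaxel were the positive controls. MTS was then added for 4 h and absorbance read at […]. IC50 was calculated by the Reed and Muench method.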

The subject of experiment [3] is MCF7. The experiment in a line: Cytotoxicity against human MCF7 cells after 48 hrs by MTS assay. Particulars: MCF7, 48 h. The experiment is classed as functional, cell-based. The method, boiled down: as §1
For experiment [4], the system named is A549. The experiment in a line: Cytotoxicity against human A549 cells after 48 hrs by MTS assay. It is filed as functional, cell-based. To be noted: A549, 48 h. The method, boiled down: as §1
Experiment [5] deals with SMMC-7721. The experiment in a line: Cytotoxicity against human SMMC7721 cells after 48 hrs by MTS assay. It is filed as functional, cell-based. Particulars: SMMC-7721, 48 h. The method, boiled down:
as §1

The subject of experiment [6] is HL-60. The experiment in a line: Cytotoxicity against human HL60 cells after 48 hrs by MTS assay. It is filed as functional, cell-based. To be noted: HL-60, 48 h. The method, boiled down:
as §1

Each structure is given as a SMILES string.

One may read the IC50 as the concentration at which inhibition is half-maximal.

Consider `C=C1C(=O)[C@@]23[C@H](O)C[C@@H]4C(C)(C)[C@@H](OC(C)=O)CC[C@@]4(C)[C@@H]2[C@H](O)C[C@@H]1[C@H]3O`, for which the IC50 in experiment [1] turned out to be 2800 nM; in experiment [2] it was 1400 nM; in experiment [3], 3400 nM; in experiment [4] it was 3500 nM; in experiment [5], 1100 nM; in experiment [6] it was 2500 nM.
For the compound `C=C1C(=O)[C@@]23[C@H](O)C[C@@H]4C(C)(C)[C@@H](OC(C)=O)CC[C@@]4(C)[C@@H]2[C@@H](O)C[C@@H]1[C@H]3O`, the concentration for half-maximal inhibition (IC50) in experiment [1] was over 10000 nM; in experiment [2], 5500 nM; in experiment [3], over 10000 nM; in experiment [4], over 10000 nM; in experiment [5], 3800 nM; in experiment [6] it was 9700 nM.
`C=C1C(=O)[C@@]23[C@H](O)C[C@@H]4C(C)(C)[C@@H](OC(C)=O)CC[C@@]4(C)[C@@H]2C(=O)C[C@@H]1[C@H]3O`: the IC50 in experiment [1] worked out at 2000 nM; in experiment [2], 1600 nM; in experiment [3] it was 2500 nM; in experiment [4], 2700 nM; in experiment [5] it was 3000 nM; in experiment [6] it was 2800 nM.
With `C=C1C(=O)[C@@]23[C@H](O)C[C@@H]4C(C)(C)C(=O)CC[C@@]4(C)[C@@H]2[C@H](O)C[C@@H]1[C@H]3O`, the half-maximal inhibitory concentration (IC50) in experiment [1] is over 10000 nM; in experiment [2], 8100 nM; in experiment [3], over 10000 nM; in experiment [4], over 10000 nM; in experiment [5] it was over 10000 nM; in experiment [6] it was over 10000 nM.
Turning to `C=C1C(=O)[C@@]23[C@H](O)C[C@@H]4C(C)(C)[C@@H](O)CC[C@@]4(C)[C@@H]2C(=O)C[C@@H]1[C@H]3O`, the IC50 was over 10000 nM in experiment [1]; 7600 nM in experiment [2]; over 10000 nM in experiment [3]; over 10000 nM in experiment [4]; over 10000 nM in experiment [5]; over 10000 nM in experiment [6].
On to `C=C1C(=O)[C@@]23[C@H](O)C[C@@H]4C(C)(C)C(=O)CC[C@@]4(C)[C@@H]2C(=O)C[C@@H]1[C@H]3O`, for which the IC50 in experiment [1] came out at 3100 nM; in experiment [2] it was 2200 nM; in experiment [3] it was 3100 nM; in experiment [4] it was 6400 nM; in experiment [5], 4900 nM; in experiment [6] it was 3300 nM.
As to `C=C1C(=O)[C@@]23[C@H](O)C[C@@H]4C(C)(C)[C@@H](OC(C)=O)CC[C@@]4(C)[C@@H]2C=C[C@@H]1[C@H]3O`, the half-maximal inhibitory concentration (IC50) in experiment [1] was 880 nM; in experiment [2], 2800 nM; in experiment [3] it was 1700 nM; in experiment [4] it was 3100 nM; in experiment [5], 2800 nM; in experiment [6] it was 2100 nM.
Consider `C=C1C(=O)[C@@]23[C@H](O)C[C@@H]4C(C)(C)[C@@H](OC(C)=O)CC[C@@]4(C)[C@@H]2[C@@H]2O[C@@H]2[C@@H]1[C@H]3O`, for which the IC50 in experiment [1] came to 730 nM; in experiment [2] it was 1800 nM; in experiment [3], 3000 nM; in experiment [4], 1100 nM; in experiment [5], 1300 nM; in experiment [6], 650 nM.
As for `C=C1C(=O)[C@@]23[C@H](O)C[C@@H]4[C@@](C)(COC(C)=O)CCC[C@@]4(C)[C@@H]2C(=O)C[C@@H]1[C@H]3O`, the IC50 in experiment [1] was 870 nM; in experiment [2] it was 1700 nM; in experiment [3], 1800 nM; in experiment [4] it was 940 nM; in experiment [5] it was 960 nM; in experiment [6], 710 nM.
Consider `COC[C@H]1C(=O)[C@@]23[C@H](O)C[C@@H]4C(C)(C)[C@@H](OC(C)=O)CC[C@@]4(C)[C@@H]2C(=O)C[C@@H]1[C@H]3O`, for which the IC50 in experiment [1] was determined as 2500 nM; in experiment [2] it was 2000 nM; in experiment [3], 2500 nM; in experiment [4], 2900 nM; in experiment [5], 4000 nM; in experiment [6] it was 3700 nM.
With `CCOC[C@@H]1C(=O)[C@@]23[C@H](O)C[C@@H]4C(C)(C)[C@@H](OC(C)=O)CC[C@@]4(C)[C@@H]2C(=O)C[C@@H]1[C@H]3O`, the half-inhibitory concentration (IC50) in experiment [1], in experiment [2], in experiment [3], in experiment [4], in experiment [5] and in experiment [6] was over 10000 nM each time.
For `CCOC[C@H]1C(=O)[C@@]23[C@H](O)C[C@@H]4C(C)(C)[C@@H](OC(C)=O)CC[C@@]4(C)[C@@H]2C(=O)C[C@@H]1[C@H]3O`, the IC50 in experiment [1] was found to be 2800 nM; in experiment [2] it was 3000 nM; in experiment [3], 3100 nM; in experiment [4], 3500 nM; in experiment [5], 3500 nM; in experiment [6], 3300 nM.
As for `COC[C@@H]1C(=O)[C@@]23[C@H](O)C[C@@H]4C(C)(C)C(=O)CC[C@@]4(C)[C@@H]2C(=O)C[C@@H]1[C@H]3O`, the IC50 in experiment [1], in experiment [2], in experiment [3], in experiment [4], in experiment [5] and in experiment [6] was over 10000 nM throughout.
As to `COC[C@@H]1C(=O)[C@@]23[C@H](O)C[C@@H]4[C@@](C)(COC(C)=O)CCC[C@@]4(C)[C@@H]2C(=O)C[C@@H]1[C@H]3O`, the IC50 is over 10000 nM in experiment [1]; 6700 nM in experiment [2]; over 10000 nM in experiment [3]; over 10000 nM in experiment [4]; over 10000 nM in experiment [5]; over 10000 nM in experiment [6].
In the case of `COC[C@H]1C(=O)[C@@]23[C@H](O)C[C@@H]4[C@@](C)(COC(C)=O)CCC[C@@]4(C)[C@@H]2C(=O)C[C@@H]1[C@H]3O`, the IC50 was 3000 nM in experiment [1]; 2600 nM in experiment [2]; 2000 nM in experiment [3]; 3000 nM in experiment [4]; 3500 nM in experiment [5]; 2800 nM in experiment [6].
For the compound `CC(=O)O[C@H]1C(=O)[C@@]2(C)[C@H]([C@H](OC(=O)c3ccccc3)[C@]3(O)C[C@H](OC(=O)[C@H](O)[C@@H](NC(=O)c4ccccc4)c4ccccc4)C(C)=C1C3(C)C)[C@]1(OC(C)=O)CO[C@@H]1C[C@@H]2O` [PACLITAXEL], the half-maximal inhibitory concentration (IC50) in experiment [1] is 580 nM; in experiment [2], under 8 nM; in experiment [3], under 8 nM; in experiment [4] it was under 8 nM; in experiment [5], under 8 nM; in experiment [6] it was under 8 nM.

Values taken from ChEMBL document CHEMBL3091463, “Cytotoxic ent-kaurane diterpenoids from Salvia cavaleriei” (J Nat Prod, 2013).
